NPY-Y2 antag: blocks the human neuropeptide Y Y2 receptor. NPY-Y2 expressing cells, antagonist mode. P49146. hit rate 0.99% among 140,000. inhibition, % at 2.7 µM; in the data active = inhibition above about 17%;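 also: 0% = vehicle with agonist challenge and 100% = reference antagonist with challenge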
Furin inhibitor: inhibitors of human furin. inhibition, % at 20 µM or 30 µM. purified furin, fluorogenic substrate cleavage. hit rate 0.061% among 220,000. P09958; in the data active = inhibition above about 25%
Target sequence (P09958 108-714 limits assumed): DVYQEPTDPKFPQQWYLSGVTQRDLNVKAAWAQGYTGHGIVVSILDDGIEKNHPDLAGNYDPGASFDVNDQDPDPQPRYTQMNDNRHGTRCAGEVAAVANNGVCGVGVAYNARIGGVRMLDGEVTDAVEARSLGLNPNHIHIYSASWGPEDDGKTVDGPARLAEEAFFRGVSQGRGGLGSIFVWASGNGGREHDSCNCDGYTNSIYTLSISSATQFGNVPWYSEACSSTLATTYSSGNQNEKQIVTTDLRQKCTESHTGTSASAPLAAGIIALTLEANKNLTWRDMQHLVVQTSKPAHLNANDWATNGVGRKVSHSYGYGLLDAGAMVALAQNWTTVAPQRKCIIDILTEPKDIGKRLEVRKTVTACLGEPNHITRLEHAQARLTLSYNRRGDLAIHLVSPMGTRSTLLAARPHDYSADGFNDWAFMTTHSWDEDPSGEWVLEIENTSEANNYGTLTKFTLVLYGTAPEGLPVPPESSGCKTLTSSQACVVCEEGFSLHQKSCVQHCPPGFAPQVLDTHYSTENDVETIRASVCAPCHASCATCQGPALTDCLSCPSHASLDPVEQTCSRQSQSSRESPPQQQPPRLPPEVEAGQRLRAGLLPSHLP
KCC2 mod: modulates chloride dependent transport by human KCC2; KCC2 cells, thallium flux FluoZin-2 fluorescence; B-score of Tl+ flux slope (higher = more flux/activation; lower = inhibition) at 10 µM; Q9H2X9; hit rate 2.2% among 190,000; AID 1456;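 active = thallium flux slope and its plate-corrected score both differing from the plate sample mean at a set confidence after two filtering rounds, in either direction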;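 also: slope of fluorescence scaled to starting intensity during 10 to 20 s after thallium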
NPY-Y1 antag: NPY-Y1 (human) receptor antagonism; hit rate 1% among 200,000; HEK293-CNG Y1 cells, membrane potential fluorescence; NPY at EC95, then isoproterenol; inhibition, % at 3.6 µM; AID 1040; P25929;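 active = inhibition above the campaign mean inhibition of all tested compounds plus 3 SD, cut at about 20% in these data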;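 also: 0% = DMSO wells given NPY plus isoproterenol and 100% = isoproterenol alone without NPY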
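Material: Y1- and CNG-channel-expressing HEK293 cells / Probe or stimulus: NPY 25 nM then isoproterenol 1 µM plus Ro 20-1724 25 µM / Doses: 3.6 µM single dose, DMSO 0.4% / Schedule: compound incubation 1 h at room temperature, readout 45 min post-stimulation / Signal: membrane potential fluorescence / Benchmarks: isoproterenol-only wells as full block versus NPY-plus-isoproterenol wells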
NPY1 pot ag: potentiates or activates human NPY-Y1 receptor; P25929; NPY-Y1 expressing cells, potentiator/agonist activation; activation, % at 3.6 µM; hit rate 0.37% among 220,000; in the data active = activation above about 33%, passing the limit was not always enough;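 also: cells stimulated with NPY at EC10 then isoproterenol at EC100; 0% = low agonist plus stimulus and 100% = saturating agonist plus stimulus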
NPY2 pot ag: human NPY-Y2 potentiation or agonism, primary screen; hit rate 0.45% among 220,000; cells expressing NPY-Y2, potentiator/agonist read-out; activation, % at 3.6 µM; P49146; in the data active = activation above about 27%;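 also: cells stimulated with NPY near EC25 plus isoproterenol at EC100; 0% = vehicle plus submaximal agonist and 100% = vehicle plus saturating agonist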
KCC2 secondary: KCC2 (human) modulation, secondary assay. normalised thallium flux (F/F0 slope) at 10 µM. AID 1713. HEK293-KCC2, thallium flux, FluoZin2 fluorescence; stronger effect = higher value. shares compounds with KCC2 mod. hit rate 15% among 3,700;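 active = thallium flux slope above the same plate's solvent-only control mean plus 3 SD; inconclusive = the two replicate wells disagree; inactive = no significant difference from solvent-only control wells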
KCC2 bumet counter: thallium flux despite bumetanide block in KCC2 cells, secondary assay 3 | shares compounds with KCC2 mod | HEK293-KCC2 + bumetanide/ouabain, thallium flux FluoZin2; stronger effect = higher value | normalized thallium flux at 10 µM | hit rate 49% among 3,700 | AID 1714;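 active = thallium entry rate above the same plate's blocked-transporter control wells by more than 3 SD; inconclusive = the two repeat wells disagree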;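 also: raw slope of fluorescence over initial fluorescence between 10 and 20 s after thallium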
KCC2 secondary2: confirmation of human KCC2 transport modulators; normalized thallium flux at 10 µM; shares compounds with KCC2 mod; hit rate 23% among 3,700; HEK293-KCC2, thallium flux FluoZin2 fluorescence; actives lie on both sides; F/F0 rise rate, 10–20 s post-thallium;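 active = thallium flux slope more than 3 SD above or below the plate's solvent-only control mean, mostly below; inconclusive = the two repeat wells disagreed; inactive = no significant shift from solvent-only controls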;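 also: raw slope with 0.1% DMSO as baseline and bumetanide as block control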
HEK293 Tl flux: parental HEK flux effect, counter-screen. shares compounds with KCC2 mod. HEK293 parental cells, thallium flux FluoZin2, ouabain; baseline-ratio fluorescence slope, 10–20 s after thallium. thallium flux rate (normalised fluorescence) at 10 µM. hit rate 46% among 3,700;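 active = thallium flux rate significantly above the same plate's solvent-only control wells, beyond their mean plus 3 SD; inconclusive = the two replicate wells gave conflicting results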
KCC2 ouabain: KCC2 (human) modulation, ouabain retest; HEK293-KCC2, thallium flux FluoZin2 fluorescence; bidirectional: low = inhibitor, high = activator; AID 1717; hit rate 48% among 3,700; raw Tl+ flux slope (below DMSO = inhibition, above = activation) at 10 µM; shares compounds with KCC2 mod;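 active = thallium flux slope beyond 3 SD from same-plate DMSO control mean in most replicates, usually higher, sometimes lower; inconclusive = repeat tests gave conflicting results; inactive = no significant difference from controls in most replicates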;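 also: slope of initial-normalized fluorescence between seconds 10 and 20 after thallium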
HEK293 Tl flux2: parental HEK flux effect, counter-screen 2. shares compounds with KCC2 mod. HEK293 parental, thallium flux FluoZin-2 fluorescence slope. thallium flux slope at 10 µM. hit rate 33% among 3,700. AID 1718;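 active = thallium flux slope above the same plate's solvent-control mean plus 3 SD in both duplicate wells; inconclusive = duplicate wells that disagreed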;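 also: run without ouabain in cells lacking the KCC2 cotransporter; slope of fluorescence scaled to its starting value between 10 and 20 s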
* marks the source's active call; other numbers are inactive results; ? = inconclusive; . = no result shown. A selection: hits, their analogues and other compounds. The true share with any hit is near 3.7%.

SMILES | NPY-Y2 antag | Furin inhibitor | KCC2 mod | NPY-Y1 antag | NPY1 pot ag | NPY2 pot ag | KCC2 secondary | KCC2 bumet counter | KCC2 secondary2 | HEK293 Tl flux | KCC2 ouabain | HEK293 Tl flux2
CCc1ccc(Nc2nnc(SCC(=O)Nc3cccc(S(=O)(=O)NC4=NCCCCC4)c3)s2)cc1 | -1 | 2 | -7.4* | -5 | 4 | 4 | 0.0089 | 0.0078* | 0.026* | 0.0068 | 0.011* | 0.011
O=S(=O)(c1cccc2cccnc12)N1CCN(Cc2ccccc2)CC1 | . | -15 | -3.1* | 2 | 2 | -2 | 0.007 | 0.0046 | 0.025* | 0.0076 | 0.017* | 0.0096
O=C1COc2ccc(-c3csc(=Nc4ccc(OC(F)F)cc4)n3CC3CCCO3)cc2N1 (stereo unspecified) | 1 | -17 | -4.8* | -4 | 4 | 17 | 0.0071 | 0.0051 | 0.028 | 0.0075 | 0.017 | 0.01
CC(C)CNC(=S)NC(=O)c1csc([N+](=O)[O-])c1 | . | -18 | 31* | . | 0 | 10 | ? | 0.069* | 0.037 | 0.021* | 0.036* | 0.015*
O=C(Nc1ccc(Cl)c(Cl)c1)Nc1cc(C(=O)NC2CC2)ccc1Cl | 3 | -21 | -0.46 | 0 | -7 | 8 | . | . | . | . | . | .
O=C(NC(=S)NCc1ccco1)c1ccccc1 | . | -15 | 19* | 8 | 5 | -2 | ? | 0.036* | 0.035 | 0.015* | 0.028 | 0.013*
CCOc1cc(N2CCOCC2)c(OCC)cc1NC(=O)COC(=O)c1cc(C)cc(C)c1 | 10 | -9 | 0.33 | 10 | -31 | -7 | . | . | . | . | . | .
CN1CCCC(CC2Oc3ccccc3Sc3ccccc32)C1 (stereo unspecified) | 8 | -3 | -0.5 | 13 | -25 | 5 | . | . | . | . | . | .
Cc1nc(CNC(=O)c2cc(COc3ccc(F)cc3Cl)on2)cs1 | . | -14 | -4.6* | 8 | 2 | -27 | 0.0065 | 0.0064 | 0.033 | 0.0043 | 0.015* | 0.011
O=C(CSc1nnnn1-c1ccccc1)Nc1ncc(Cc2ccccc2Cl)s1 | 2 | -18 | 0.69 | 1 | 8 | -13 | . | . | . | . | . | .
O=C(NC(=S)NCc1ccccc1)c1ccccc1 | . | -26 | 22* | 2 | -4 | -10 | 0.0063 | 0.036* | 0.043* | 0.029* | 0.038* | 0.03*
CCOc1ccc2nc(SC3CC(=O)N(c4cccc(OC)c4)C3=O)sc2c1 (stereo unspecified) | 5 | -10 | 4.7* | 0 | -21 | -22 | 0.024* | 0.015* | 0.033 | 0.0093* | 0.022* | ?
O=S(=O)(NCc1cccnc1)c1ccccc1 | 6 | -18 | . | 6 | -6 | 7 | . | . | . | . | . | .
O=C(CC1SC(=NCCc2ccccc2)N(/N=C/c2cccs2)C1=O)Nc1ccc(Cl)cc1 (stereo unspecified) | -1 | -12 | -0.2 | 2 | -1 | 7 | . | . | . | . | . | .
Cn1c(C(=O)NCCN2CCN(c3ccccc3F)CC2)cc2c(=O)n(C)c3ccccc3c21 | 2 | -11 | -4.7* | 0 | -9 | -2 | 0.005 | 0.0048 | 0.022* | 0.0076 | ? | 0.011
CCOc1ccc(NC(=S)NC(=O)c2c(Cl)c(C)nn2C)c([N+](=O)[O-])c1 | 7 | -16 | 9.4* | 7 | -7 | 1 | 0.011 | 0.017* | 0.034 | ? | ? | 0.012
COc1ccc([N+](=O)[O-])cc1N(CC(=O)Nc1ccccc1C(=O)NC(C)C)S(C)(=O)=O | . | -21 | -0.033 | 7 | -6 | 6 | . | . | . | . | . | .
CSc1ncccc1C(=O)OCC(=O)NCc1ccc2c(c1)OCO2 | . | -30 | -0.66 | 13 | -6 | -21 | . | . | . | . | . | .
Cc1ccc(NC(=O)CCC(=O)c2cccs2)c(O)c1 | . | -24 | -0.5 | . | 8 | 0 | . | . | . | . | . | .
Cc1scc(-c2n[nH]c(=S)n2Cc2ccccc2)c1C | 2 | -5 | 5.7 | 9 | 7 | 2 | . | . | . | . | . | .
CN(C1CCS(=O)(=O)C1)S(=O)(=O)c1cccc2nsnc12 (stereo unspecified) | 2 | -9 | . | -6 | -19 | 0 | 0.006 | 0.0046 | 0.029 | 0.0077 | 0.018 | 0.011
CCSC1=N/C(=C/c2ccsc2)C(=O)N1c1ccccc1 | 2 | 1 | -4.7* | 7 | -18 | -3 | 0.0093 | 0.0062 | 0.034 | 0.0071 | 0.022 | 0.011
COC(=O)c1[nH]c2ccc(C)cc2c1NS(=O)(=O)c1ccc(F)c(C)c1 | -5 | -4 | -2.9* | 0 | -7 | 3 | 0.011 | ? | 0.028 | 0.0079 | 0.029 | 0.01
Cc1ccc(NC(=S)NNC(=O)c2ccccc2OC(F)F)cc1 | 1 | -8 | 8.4* | -10 | 2 | 2 | 0.011 | 0.022* | 0.033 | 0.018* | 0.028* | 0.013*
c1ccc(OCc2nn3c(-c4ccncc4)nnc3s2)cc1 | 5 | -14 | -0.35 | 4 | -14 | -1 | . | . | . | . | . | .
SMILES | NPY-Y2 antag | Furin inhibitor | KCC2 mod | NPY-Y1 antag | NPY1 pot ag | NPY2 pot ag | KCC2 secondary | KCC2 bumet counter | KCC2 secondary2 | HEK293 Tl flux | KCC2 ouabain | HEK293 Tl flux2
Cc1nn(-c2ccccc2)nc1C(=O)Nc1nnc(C(F)(F)F)s1 | . | -12 | 24* | . | 5 | -4 | 0.016* | 0.049* | 0.033 | 0.019* | 0.04* | 0.013*
O=C(Nc1ccc(F)cc1F)c1cccn1-c1ncc(C(F)(F)F)cc1Cl | 1 | -9 | . | -5 | -25 | -8 | . | . | . | . | . | .
O=C(O)c1cn(Cc2ccccc2)nc1-c1cccnc1 | . | -25 | -1.6 | 14 | -35 | -33 | . | . | . | . | . | .
Cc1[nH]n(C2=NCCS2)c(=O)c1N=Nc1cccc(C(F)(F)F)c1 | . | -15 | 21* | -2 | 24 | 18 | 0.0063 | 0.075* | 0.049* | 0.034* | 0.055* | 0.035*
O=C(Nc1ccc2oc(-c3ccccc3)nc2c1)c1ccc2c(c1)OCCO2 | 14 | -33 | -3* | 9 | -19 | -5 | 0.0079 | 0.0068 | 0.029 | 0.007 | 0.035* | ?
COc1ccccc1C1CC(c2ccc(Cl)cc2)Nc2nc(N)nn21 (stereo unspecified) | 5 | -6 | 0.037 | 5 | 18 | -8 | . | . | . | . | . | .
O=[N+]([O-])c1ccc2nc(/C=C/c3ccc(Cl)cc3)[nH]c2c1 | -2 | 1 | -4.5* | -4 | -9 | 15 | 0.007 | 0.0052 | 0.029 | 0.0077 | ? | 0.0099
COC(=O)c1ccc(Cn2cnc3c(cnn3-c3ccc(F)cc3)c2=O)o1 | 8 | -2 | . | 7 | -32 | -31 | . | . | . | . | . | .
CC(=O)Nc1ccc(CN2CCCC(C(=O)c3ccc(C(F)(F)F)cc3)C2)cc1 (stereo unspecified) | . | 2 | 0.11 | 2 | 0 | -16 | . | . | . | . | . | .
Cc1cc(NC(=O)c2c(C)noc2C)no1 | . | -7 | -0.18 | . | -7 | 18 | . | . | . | . | . | .
